APJ antagonist – blocks the human apelin receptor APJ | inhibition, % at 20 µM | P35414 | CHO-K1 APJ beta-arrestin complementation, luminescence | AID 2521 | actives 0.32% (n = 330,000);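 active = inhibition above about 40% at 20 µM, limit read from the data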;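 note: cells challenged with 10 nM apelin-13 agonist together with compound; plate controls were apelin-13 plus DMSO wells for no effect and DMSO wells lacking apelin-13 for full effect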
APJ ag – activates the human apelin receptor APJ. AID 2520. actives 0.11% (n = 330,000). CHO-K1 APJ PathHunter beta-arrestin, luminescence; 0% DMSO wells, 100% apelin. activation, % at 20 µM. P35414;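 active = activation more than six SD over the plate average, tested at 20 µM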;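 note: 0% = DMSO alone and 100% = apelin-13 at 10 nM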
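Assay system: engineered CHO-K1 APJ arrestin reporter cells; Amount: 1000 CHO-K1 reporter cells seeded per well; Dosing: one dose, 20 µM compound, 1% DMSO; Times: compound stimulation 90 min at 25 °C, detection 60 min; Measured by: luminescent beta-gal fragment complementation, chemiluminescent substrate; Read-out: APJ–arrestin association signal; Controls: DMSO vs Apelin-13 10 nM.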
CXCR6 inh – blocks human CXCR6 beta-arrestin recruitment; O00574; CHO-K1 PathHunter CXCR6 beta-arrestin, luminescence; inhibition, % at 20 µM; actives 0.36% (n = 360,000); in the data active = inhibition above about 34%, passing the limit was not always enough;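 note: antagonist mode with CXCL16 agonist at 10 nM final; 0% = 10 nM CXCL16 with DMSO and 100% = unstimulated wells without agonist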
Target sequence (O00574 whole entry, looked up): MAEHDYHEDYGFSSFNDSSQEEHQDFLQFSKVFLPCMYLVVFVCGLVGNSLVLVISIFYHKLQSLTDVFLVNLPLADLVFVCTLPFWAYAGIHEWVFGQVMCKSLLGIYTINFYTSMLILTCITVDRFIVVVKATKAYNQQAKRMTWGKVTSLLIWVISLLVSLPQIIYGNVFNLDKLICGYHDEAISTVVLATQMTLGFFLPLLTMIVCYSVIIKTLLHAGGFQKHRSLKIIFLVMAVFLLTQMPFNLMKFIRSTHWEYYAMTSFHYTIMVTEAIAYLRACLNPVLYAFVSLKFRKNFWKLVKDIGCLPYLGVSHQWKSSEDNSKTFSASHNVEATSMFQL
Beta2AR agonist – activates human beta-2 adrenergic receptor causing internalization | Am2.2-beta2AR cells, FAP receptor internalization, flow cytometry | P07550 | actives 0.43% (n = 340,000) | AID 504454 | response, % (no concentration beside the values);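 active = response above a set limit, near 3 SD of response in nonfluorescent compounds, cut at about 42% in these data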
EBI2 block – blocks human EBI2 receptor beta-arrestin signaling. P32249. EBI2 beta-arrestin recruitment, luminescence, 7a,25-OHC stimulated. inhibition, % at 5 µM. actives 0.81% (n = 360,000); in the data active = inhibition above about 38%;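 note: enzyme fragment complementation signal reports receptor beta-arrestin coupling in cells; 0% = agonist plus DMSO wells and 100% = wells without agonist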
CCR6 antag – blocks CCL20-driven beta-arrestin recruitment at human CCR6; P51684; CHO-K1 CCR6 PathHunter beta-arrestin, luminescence, CCL20-stimulated; inhibition, % at 20 µM; actives 0.49% (n = 340,000); AID 493098;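 active = compounds whose inhibition of the agonist-driven luminescence signal at 20 µM reaches about 50%, limit read from the data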;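 note: cells stimulated with CCL20 at 14 nM final; plate controls were DMSO with CCL20 for no effect and DMSO without agonist for full effect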
Active calls of the source: *; i = inactive; . = not tested or not shown; ! = not active in a repeat. Only some compounds are listed: those with a hit (about 1.8% of all), similar ones and a draw of the others.

SMILES	APJ antagonist	APJ ag	CXCR6 inh	Beta2AR agonist	EBI2 block	CCR6 antag
C[C@H]1CN([C@@H](C)CO)C(=O)c2cc(Br)cnc2O[C@H]1CN(C)C(=O)C1CC1	.	.	3	.	-4	.
CC(=O)c1c(C)[nH]c(C(=O)OCc2csc(CC(=O)Nc3ccccc3C)n2)c1C	-16	3	-5	-14	4	14
CN1C(=O)C(N=Nc2ccc([N+](=O)[O-])cc2)SC1=S (centres undefined)	.	.	45*	12	-7	86*
COc1ccc(-n2c(C)cc(/C=C3\C(=N)N4N=C(CC(=O)N5CCOCC5)SC4=NC3=O)c2C)c(OC)c1	6	-2	7	-2	-6	-1
CCOC(=O)Nc1sc2c(c1C(N)=O)CCC(C)C2 (centres undefined)	11	-3	-15	-14	-17	-3
COc1cc(-c2coc3c(C(=O)NC4CCCCC4)cccc23)ccc1O	.	.	-1	.	23	.
COc1ccc(C(=O)CNc2ccc(C)cc2C)cc1	24	-15	43*	6	6	79*
Cc1ccccc1C(=O)/C(C#N)=N/Nc1c(C)n(C)n(-c2ccccc2)c1=O	.	.	45*	7	6	48
CCOC(=O)C(=O)NCc1ccc(/C=C2/N=C(C)C(C(=O)OCC)=C2O)o1	-12	-4	6	-3	1	8
Cc1oc(-c2ccc(Cl)cc2)nc1CS(=O)CC(=O)NC1CCCC1 (centres undefined)	21	-2	5	-6	-9	1
O=C(C(Br)=Cc1ccccc1)c1ccccc1	.	.	48*	36	69*	69*
COc1ccc(C(=O)c2sc3nc(C)cc(-c4cccs4)c3c2N)cc1	.	.	5	-74	33	-9
Cc1cc(NCCCn2ccnc2)n2ncc(-c3ccc(Cl)cc3)c2n1	-11	2	-6	2	45*	-4
O=C(CNc1ccc(Br)cc1)c1ccc(O)cc1	35	-3	2	6	0	39
COc1ccc2sc(N(CCCN(C)C)C(=O)c3ccc(S(=O)(=O)N4CCCC4)cc3)nc2c1	7	-4	11	6	-5	12
COC1=C(Br)C(=O)c2nc(C)ccc2C1=O	.	.	44*	.	-21	.
CCCCn1c(N)c(N(CC(C)C)C(=O)c2cc3c(s2)CCCCC3)c(=O)[nH]c1=O	19	6	9	1	-1	8
CC(C)CN1CCC(=O)N([C@H](COc2ccccc2)c2ccccc2)CC1	14	-1	-3	-2	-2	10
COc1cc(-c2nc(-c3ccccc3)c(-c3cc([N+](=O)[O-])ccc3C)[nH]2)cc(OC)c1OC	29	-5	49*	23	38*	14
O=C(Nc1ccc(F)cc1F)c1cc(Cl)sc1Cl	16	-2	9	-6	6	11
N#CC1=C(N)C(C#N)(C#N)C(c2ccncc2)C2CN(C(=O)OCc3ccccc3)CC=C12 (centres undefined)	16	-8	23	15	14	56*
Cc1c(OCC(=O)NCc2ccccn2)ccc2c3c(c(=O)oc12)CCCC3	-19	1	-11	1	-4	-7
CS(=O)(=O)c1sc(C#N)c2c1C(=O)CC(c1ccccc1)C2 (centres undefined)	84*	-5	91*	106*	66*	92*
CCn1c(CN2CCN(C(c3ccccc3)c3ccccc3)CC2)nc2c1c(=O)n(C)c(=O)n2C	17	-3	-5	10	3	15
O=[N+]([O-])c1ccc2cn(C3OC(CO)C(O)C3O)nc2c1 (centres undefined)	.	.	-8	.	-14	.
SMILES	APJ antagonist	APJ ag	CXCR6 inh	Beta2AR agonist	EBI2 block	CCR6 antag
O=S1(=O)CC(N2CCCCC2)CN1Cc1cn(Cc2ccc(C(F)(F)F)cc2)nn1 (centres undefined)	.	.	-6	.	-13	.
CC(=O)N1c2ccc(S(=O)(=O)N3CCCCC3)cc2CC1C(=O)Nc1ccc(F)cc1C (centres undefined)	-3	12	0	-4	-5	10
Cc1[nH]n(C(N)=S)c(=O)c1N=Nc1ccc(Br)cc1	17	-8	2	6	7	28
CC1([N+](=O)[O-])COC(c2cccc3ccccc23)OC1 (centres undefined)	.	.	-7	.	0	3
CCC(=NCCc1c(C)[nH]c2ccc(OC(F)(F)F)cc12)C1=C(O)CC(c2ccccc2)CC1=O (centres undefined)	-29	-1	16	20	39	14
CC(Cc1n[nH]c(=S)n1N)c1ccccc1 (centres undefined)	7	-3	-3	-1	-1	-2
Cc1ccsc1C1Nc2ccc3ncccc3c2C2=C1C(=O)CCC2 (centres undefined)	-33	0	9	-14	70*	1
CC(C)[C@H](NC(=O)N1c2ccccc2NC(=O)[C@@H]1C(C)C)C(=O)N1CCC[C@H]1C(=O)O	-30	-2	4	-5	-9	7
Cc1cccc(-n2nc([N+](=O)[O-])c(=NC3CCN(Cc4ccccc4)CC3)n2O)c1	-70	16*	-14	6	-26	0
NNc1nc(-c2ccccc2)cs1	30	-5	19	9	3	59*
Cc1ccc(C(=O)c2c(C)oc3c2C(=O)C(=O)c2ccccc2-3)cc1	-23	14*	32	47*	-22	72*
O=C(C1CCCCC1)N1CCCn2c1nc1ccccc12	4	-3	-23	-16	2	-3
COc1ccc(Cn2c(=O)c3[nH]cnc3n(-c3ccccc3C)c2=O)cc1	3	-3	0	8	-12	5
Cc1nc2ccc(NC(=O)c3cc([N+](=O)[O-])cc([N+](=O)[O-])c3Cl)cc2s1	.	.	10	31	-10	97*
NNc1ncnc2scc(-c3ccc(Cl)cc3)c12	46*	1	4	-14	3	6
CC(=NNC(=S)N1CCCCCC1)c1cccc2cccnc12	.	.	36	0	-9	91*
COc1ccccc1NC(=O)N(C)C[C@@H]1OCc2cnnn2CCCC(=O)N([C@H](C)CO)C[C@H]1C	.	.	7	.	-5	.
CN(CCOc1ccccc1)C(=O)C1CCN(C(=O)c2ccc(Cl)cc2)CC1	10	-4	-10	-3	64*	17
COc1cc(/C=C(\C#N)c2nc3ccccc3s2)ccc1OCC(=O)Nc1ccccc1	.	.	8	76*	-7	-1
CCCCC1C(=O)N(c2ccccc2)N(c2ccc(O)cc2)C1=O (centres undefined)	22	-7	43*	61*	22	57*
CC(C)(C)NC(=O)C(c1ccncc1)n1c(-c2ccc(C(F)(F)F)cc2)nc2ccccc21 (centres undefined)	.	.	.	.	-10	.
